UBC13 polyUb – inhibitors of human UBC13 polyubiquitin chain formation | 330,000 tested, 0.47% active | inhibition, % at 20 µM | P61088 | TR-FRET; in the data active = inhibition above about 45%, passing the limit was not always enough
ZTA DNA inh – ZTA (EBV) inhibition in EBNA-1 counter-screen; ZTA-DNA binding, fluorescence polarization; 320,000 tested, 0.15% active; inhibition, % at 11 µM; in the data active = inhibition above about 33%
Target sequence (P03206 whole entry, looked up): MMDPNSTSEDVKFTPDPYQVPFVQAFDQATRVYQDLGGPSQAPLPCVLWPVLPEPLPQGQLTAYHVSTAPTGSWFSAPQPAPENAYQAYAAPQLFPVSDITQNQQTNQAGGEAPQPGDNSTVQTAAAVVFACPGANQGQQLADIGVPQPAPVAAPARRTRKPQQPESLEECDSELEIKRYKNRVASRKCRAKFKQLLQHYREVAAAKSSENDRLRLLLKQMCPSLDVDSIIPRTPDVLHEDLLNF
EBNA-1 inh – blocks EBNA-1 binding to DNA. EBNA-1 DNA binding, fluorescence polarization. inhibition, % at 14.8 µM. 300,000 tested, 0.34% active. AID 1950; in the data active = inhibition above about 28%
PREPL inhibitor – inhibitors of human prolyl oligopeptidase-like enzyme PREPL; 320,000 tested, 0.68% active; recombinant PREPL, fluorescence polarization activity-based probe; AID 2751; inhibition, % at 5.96 µM; in the data active = inhibition above about 43%
Apaf1 inhib – human Apaf-1 inhibition. O14727. reconstituted apoptosome caspase-3 activity, DEVD-Rh110 fluorescence. inhibition, % at 20 µM. 330,000 tested, 0.71% active; active = inhibition of at least 40% at 20 µM
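Material: biochemical Apaf-1 apoptosome reconstitution. Medium: Hepes buffer, pH 7.5. Also added: cytochrome c activation, bis-DEVD rhodamine 110 substrate. Timing: 30 min compound preincubation, 50 min activation, room temperature. Measured by: rhodamine 110 fluorescence at Ex 480/Em 540 nm.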
Casp3 counter – counter-screen for UBC13 inhibitors: human caspase-3 inhibition; shares compounds with UBC13 polyUb; inhibition, % at 20 µM; Recombinant caspase-3, Caspase-Glo 3/7 luminescence, 60 min; AID 488856; 1,400 tested, 4% active;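 active = mean inhibition across replicates above about 26%, limit read from the data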
Target sequence (P42574 whole entry, looked up): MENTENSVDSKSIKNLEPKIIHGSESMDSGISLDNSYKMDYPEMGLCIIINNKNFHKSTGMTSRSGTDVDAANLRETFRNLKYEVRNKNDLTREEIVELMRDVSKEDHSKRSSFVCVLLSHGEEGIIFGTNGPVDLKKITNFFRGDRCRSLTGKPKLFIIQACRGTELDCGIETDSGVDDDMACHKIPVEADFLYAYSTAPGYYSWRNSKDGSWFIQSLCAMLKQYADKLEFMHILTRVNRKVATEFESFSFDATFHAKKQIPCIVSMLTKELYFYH
UBC13 confirm – confirmation of human UBC13 polyubiquitin inhibitors; inhibition, % at 10 µM; shares compounds with UBC13 polyUb; 1,400 tested, 68% active; AID 488859; UBC13 polyubiquitination, TR-FRET, biochemical; in the data active = inhibition above about 45%
Apaf-1 inh conf2 – confirmation of Apaf-1 inhibitors. 1,800 tested, 25% active. reconstituted apoptosome, caspase-3 DEVD-Rh110 fluorescence. inhibition, % at 20 µM. shares compounds with Apaf1 inhib;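 active = mean inhibition of at least 40% at 20 µM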
Rh110 quench – interferes with Rh110 fluorescence, flagging false Apaf-1 inhibitors; shares compounds with Apaf1 inhib; Rh110 fluorescence interference, quenched caspase reaction; activation (fluorescence interference), % at 20 µM; 1,800 tested, under 10 active; AID 504615;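 active = signal rise of 40% or more at 20 µM, treated as a fluorescence artifact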
Fluor interf inh – counter-screen for Apaf-1 inhibitors: fluorescence interference, dose response; fluorescence interference counterscreen, Apaf-1 assay format; AID 588538; IC50, µM; shares compounds with Apaf1 inhib; 460 tested, under 10 active; call rule not given here
Numbers stand for hits; 0 = inactive; ? = inconclusive; - = no result shown. The list is not random: actives were taken first. Their share in the collection is about 1.7%.

SMILES	UBC13 polyUb	ZTA DNA inh	EBNA-1 inh	PREPL inhibitor	Apaf1 inhib	Casp3 counter	UBC13 confirm	Apaf-1 inh conf2	Rh110 quench	others
CCOc1cccc2sc(N(CCCN(C)C)C(=O)c3ccc(S(=O)(=O)N4CCc5ccccc5C4)cc3)nc12	91	0	0	0	62	0	110	0	0
C#CCOCCOCCOCCNc1nc(N2CCN(C(=O)CCCCCCCCCCNC(=O)Cn3cc(C[C@@H](C)O)nn3)CC2)nc(N2CCN(C(=O)CCCCCCCCCCNC(=O)[C@@H](CCC(=O)O)n3cc(CCCCCN)nn3)CC2)n1	66	0	0	0	52	0	51	0	0
CC1=NNC(=O)C1CC(=O)N/N=C(\C)c1ccco1 (stereo not given)	0	0	0	0	0	-	-	-	-
C#CCOCCOCCOCCNc1nc(N2CCN(C(=O)[C@H](CCCCN)n3cc(CN)nn3)CC2)nc(N2CCN(C(=O)[C@H](CCCCN)n3cc([C@@H](N)[C@H](C)CC)nn3)CC2)n1	109	-	-	0	40	0	108	0	0
COc1ccc(C[C@H]2CN3C(=NC[C@@H]3C(C)C)N2CCNC(=O)c2ccc(C)c(Br)c2)cc1	60	0	0	0	47	0	0	0	0
O=C(c1ccc(-c2cccc(C(F)(F)F)c2)o1)N1CCCC(C(F)(F)F)C1 (stereo not given)	0	0	0	0	42.8	-	-	0	0
CCCCCCOc1ccc(/C(C)=N/NC2=NCCN2)cc1[N+](=O)[O-]	94	0	0	0	54	0	98	45	0	Fluor interf inh=0
O=C(COc1ccccc1Cl)Nc1cccc(S(=O)(=O)N2CCCC2)c1	0	0	-	0	0	-	-	-	-
Cc1ccc(NC(=O)c2nc[nH]c2C(=O)N[C@H](C)c2ccccc2)cc1	0	0	-	0	0	-	-	-	-
C#CCOCCOCCOCCNc1nc(N2CCN(C(=O)[C@H](CCCCN)n3cc([C@@H](N)[C@H](C)CC)nn3)CC2)nc(N2CCN(C(=O)[C@H](CCC(=O)O)n3cc([C@@H](N)CCCCN)nn3)CC2)n1	101	-	-	0	47	0	109	0	0
CCOc1ccccc1N(CC(=O)Nc1cccc(OC)c1)S(=O)(=O)c1ccccc1	0	0	0	0	0	-	-	-	-
COc1ccc(S(=O)(=O)N2CCN(c3ccc4nnc(-c5ccc(F)cc5)n4n3)CC2)cc1	46	0	0	0	51	0	0	47	0	Fluor interf inh=0
O=S(=O)(Cc1ccccc1Cl)c1ncn[nH]1	0	0	0	0	0	-	-	-	-
Cc1ccccc1N(CC(=O)Nc1ccc(S(=O)(=O)N2CCOCC2)cc1)S(C)(=O)=O	0	0	0	0	0	-	-	-	-
C#CCOCCOCCOCCNc1nc(N2CCN(C(=O)[C@H](CCCN=C(N)N)n3cc(C(N)[C@@H](C)CC)nn3)CC2)nc(N2CCN(C(=O)[C@H](CCCCN)n3cc([C@@H](N)[C@H](C)CC)nn3)CC2)n1 (stereo not given in full)	95	-	-	0	50	0	88	0	0
Cc1ccc(C=Nc2ccccc2C(N)=O)o1	0	0	0	0	0	-	-	-	-
COc1ccc2nc(NC(=O)C3COc4ccccc4O3)sc2c1 (stereo not given)	0	0	0	0	0	-	-	-	-
Cc1cc(C)c2sc(N(CCCN(C)C)C(=O)c3ccc(S(=O)(=O)N(C)C4CCCCC4)cc3)nc2c1	58	0	0	0	40	0	97	0	0
COc1ccc(-n2c3nc4ccccc4nc3c3c(=N)oc(C)nc32)cc1	0	0	0	0	96	-	-	67	0	Fluor interf inh=0
CCN(Cc1ccccc1)S(=O)(=O)c1ccc(C(=O)N(CCCN(C)C)c2nc3cc4c(cc3s2)OCCO4)cc1	96	0	0	0	41	0	114	0	0
CCc1ccc2c(c1)C(=O)c1ccccc1C2=O	0	0	0	0	0	-	-	-	-
Cc1[nH]n(-c2ccc([N+](=O)[O-])cc2)c(=O)c1/C=N/N1CCOCC1	0	0	0	0	44	-	-	0	0
NC1=NC[C@@H](Cc2ccc(O)cc2)N1CCCCC1CCCCC1	66	0	0	0	51	0	0	0	0
O=C(NCc1cccc(Cl)c1)C1CCCN(c2ncnc3c2nc2n3CCCCC2)C1 (stereo not given)	0	0	0	0	0	-	-	-	-
CCOC(=O)c1cc(-c2ccc(Cl)cc2)nc2c1c(C)nn2CCC#N	?	0	0	0	0	-	-	-	-
O=C1/C(=C/c2cccnc2)CC/C1=C\c1cccnc1	0	0	0	0	0	-	-	-	-
COC(CNC(=O)C1CCN(C(=O)c2cc3oc(C)cc3n2Cc2c(F)cccc2Cl)CC1)OC	0	0	0	0	0	-	-	-	-
C#CCOCCOCCOCCNc1nc(N2CCN(C(=O)CCCCCCCCCCNC(=O)[C@@H](CCC(=O)O)n3cc(CCCCCN)nn3)CC2)nc(N2CCN(C(=O)CCCCCCCCCCNC(=O)[C@H]([C@@H](C)CC)n3cc(CCCCCN)nn3)CC2)n1	114	0	0	0	61	0	104	0	0
NC(=NCCCCCCN=C(N)/N=C(\N)Nc1ccc(Cl)cc1)/N=C(\N)Nc1ccc(Cl)cc1	111	0	0	0	79	0	118	0	0
Nc1nc(Nc2ccccc2)nc(NCc2ccco2)c1[N+](=O)[O-]	0	0	0	0	0	-	-	-	-

From PubChem
